The results in this text go back to ChEMBL document CHEMBL1122522, “Conformationally restricted retinoids” (1984).

A value given as a limit tells only on which side of the number the result lay.

Assay [1] deals with Cricetinae gen. sp. In words: Molarity required to effect reversal of keratinization in 50% of cultures. It is filed as functional, Cricetulus griseus.
Assay [2] deals with Cricetinae gen. sp. Nature of the assay: Activity of compound the was expressed as ratio of active hamster tracheal organ cultures(TOC) to the total cultures at 10e-9 M concentration; 5/19. It is filed as functional, Cricetulus griseus, Trachea. Summed up:
(§1)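 Tracheal organ cultures came from vitamin A-deficient hamsters. Each culture was scored for reversal of keratinization and reported as active cultures out of total cultures at each retinoid concentration tested (10⁻⁸ to 10⁻¹² M). The protocol followed earlier published methods.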

The test system of assay [3] is Cricetinae gen. sp. Nature of the assay: Activity of compound the was expressed as ratio of active hamster tracheal organ cultures(TOC) to the total cultures at 10e-9 M concentration; 14/15. The following applies: at 0.001 µM. It is filed as functional, Cricetulus griseus, Trachea.
In assay [4] the test system is Cricetinae gen. sp. In words: Activity of compound the was expressed as ratio of active hamster tracheal organ cultures(TOC) to the total cultures at 10e-11 M concentration; 1/8. It is filed as functional, Cricetulus griseus, Trachea. The following applies: at 10 pM.
Assay [5] relates to Cricetinae gen. sp. Nature of the assay: Activity of compound the was expressed as ratio of active hamster tracheal organ cultures(TOC) to the total cultures at 10e-10 M concentration; 4/15. It is filed as functional, Cricetulus griseus, Trachea. The following applies: at 0.0001 µM.
Assay [6] addresses T1, Ornithine decarboxylase (Mus musculus) (UniProt P00860).
T1 sequence (whole entry): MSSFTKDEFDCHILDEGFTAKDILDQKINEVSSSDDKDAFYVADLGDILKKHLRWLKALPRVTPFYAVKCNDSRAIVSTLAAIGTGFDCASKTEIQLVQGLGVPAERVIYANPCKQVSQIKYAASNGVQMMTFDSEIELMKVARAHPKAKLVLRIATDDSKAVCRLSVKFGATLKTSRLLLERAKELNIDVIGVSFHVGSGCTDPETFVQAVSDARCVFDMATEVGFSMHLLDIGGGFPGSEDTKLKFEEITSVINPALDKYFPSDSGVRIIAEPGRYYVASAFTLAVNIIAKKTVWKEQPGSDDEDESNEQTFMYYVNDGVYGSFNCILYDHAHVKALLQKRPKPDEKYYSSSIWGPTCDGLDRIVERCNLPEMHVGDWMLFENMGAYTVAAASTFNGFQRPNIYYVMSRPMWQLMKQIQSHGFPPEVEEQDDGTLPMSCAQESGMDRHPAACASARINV
Nature of the assay: TInhibition of the induction of ornithine decarboxylase in mouse epidermis by the tumor promoter 12-O-tetradecanoylphorbol-13-acetate (ODC) at dose 17 nmol.

In assay [7] the test system is Cricetinae gen. sp. Nature of the assay: Activity of compound the was expressed as ratio of active hamster tracheal organ cultures(TOC) to the total cultures at 10e-8 M concentration; 7/7. It is filed as functional, Cricetulus griseus, Trachea. The settings on record: at 0.01 µM.
Assay [8] addresses T1, Ornithine decarboxylase (Mus musculus). Nature of the assay: Inhibition of the induction of ornithine decarboxylase in mouse epidermis by the tumor promoter 12-O-tetradecanoylphorbol-13-acetate (ODC) at dose 1.7 nmol.
For assay [9] the target is unchanged. In words: Inhibition of the induction of ornithine decarboxylase in mouse epidermis by the tumor promoter 12-O-tetradecanoylphorbol-13-acetate (ODC) at dose 17 nmol.
Assay [10] relates to Cricetinae gen. sp. Nature of the assay: Activity of compound the was expressed as ratio of active hamster tracheal organ cultures(TOC) to the total cultures at 10e-9 M concentration. It is filed as functional, Cricetulus griseus, Trachea. Summed up:
as §1

Assay [11] concerns Cricetinae gen. sp. In words: Activity of compound the was expressed as ratio of active hamster tracheal organ cultures(TOC) to the total cultures at 10e-10 M concentration. It is filed as functional, Cricetulus griseus, Trachea. Put shortly: as §1
The subject of assay [12] is Cricetinae gen. sp. Nature of the assay: Activity of compound the was expressed as ratio of active hamster tracheal organ cultures(TOC) to the total cultures at 10e-8 M concentration. It is filed as functional, Cricetulus griseus, Trachea. Summed up: as §1
Assay [13] relates to Cricetinae gen. sp. Nature of the assay: Activity of compound the was expressed as ratio of active hamster tracheal organ cultures(TOC) to the total cultures at 10e-10 M concentration; 21/22. It is filed as functional, Cricetulus griseus, Trachea.
Assay [14] concerns Cricetinae gen. sp. In words: Activity of compound the was expressed as ratio of active hamster tracheal organ cultures(TOC) to the total cultures at 10e-11 M concentration; 17/22. It is filed as functional, Cricetulus griseus, Trachea.
The test system of assay [15] is Cricetinae gen. sp. In words: Activity of compound the was expressed as ratio of active hamster tracheal organ cultures(TOC) to the total cultures at 10e-12 M concentration; 4/15. It is filed as functional, Cricetulus griseus, Trachea.

`CCOC(=O)/C=C(C)/C=C/C=C(C)/C=C/C1=CC2CCC1C2` (centres undefined): in assay [1], the ED50 is greater than 1e-09. The Activity in assay [2] is 26%.
As usually defined, the inhibition is the change of the read-out against control, counted positive when it falls. Higher therefore signals a response far below the control. As to `CC1=C(CC/C(C)=C/c2ccc(C(=O)O)cc2)C(C)(C)CCC1`, the Activity was 14 active cultures in [3], 1 active cultures in assay [4], 4 active cultures in assay [5] and 7% in [7]. Also, the ED50 in assay [1] turned out to be 3e-10. Also, the results for the inhibition in assay [6] and in assay [8] were 83% and 45%, respectively.
As for `CC1=C(c2ccc(-c3ccc(C(=O)O)cc3)cc2)C(C)(C)CCC1`, the results for the inhibition in assay [9] and in [8] were 55% and 34%, respectively. Besides, the ED50 in assay [1] came to 3e-09. Also, the Activity worked out at 2% in [10], 2% in [11] and 7% in assay [12].
On to `CC1(C)CCC(C)(C)c2cc(-c3ccc4cc(C(=O)O)ccc4c3)ccc21`, for which the Activity in assay [13] came to 21%; in [14], 17%; in [15] it was 4%. For the same molecule, the ED50 in assay [1] was 3e-12.
